Rows were chosen to be rich in hits. Some 1% of all compounds tested hit in one or more screens of this group.
FID counter – counter-screen for HCV NS3 helicase inhibitors: DNA intercalator displacement | inhibition, % at 7.9 µM | AID 1845 | DNA fluorescent intercalator displacement, fluorescence | 0.17% of 290,000 active; in the data active means inhibition above about 37%;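 further: higher means more ethidium bromide displaced from hairpin DNA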
VIM-2 inh – blocks Pseudomonas aeruginosa VIM-2 metallo-beta-lactamase. purified VIM-2, nitrocefin hydrolysis, epi-absorbance fluorescence. inhibition, % at 5.6 µM. 0.89% of 290,000 active;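 active means inhibition above the mean of all tested compounds plus 3 SD, cutoff set per screening run, cut at about 7.5% in these data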;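 further: red hydrolysis product quenches plate fluorescence so inhibitors raise well fluorescence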
IMP-1 inhibitor – blocks Pseudomonas aeruginosa IMP-1 metallo-beta-lactamase | purified IMP-1, nitrocefin hydrolysis, epi-absorbance fluorescence | inhibition, % at 5.6 µM | 0.45% of 290,000 active;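 active means inhibition above the mean plus 3 SD of all compounds in the same screening run, cut at about 4.5% in these data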
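Material – recombinant IMP-1 enzyme, purified · Amount – IMP-1 0.2 nM before substrate addition · Medium – HEPES buffer pH 7.1 with ZnSO4 and Brij 35 · Timing – 25 °C, 15 min preincubation, 25 min reaction · Measured by – plate fluorescence quenching by hydrolysis product, ex 480/em 530 nm · Read-out – percent enzyme inhibition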
RAD54 branch – blocks human RAD54 Holliday junction branch migration | inhibition, % at 10.4 µM | 0.14% of 360,000 active | Q92698 | AID 602329 | FAM/BHQ fluorescence;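 active means mean normalized replicate activity at least 40 and at least half of replicates scoring 40 or more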;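 further: inhibitors cause a drop in the FAM fluorescence signal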
Target sequence (Q92698 whole entry, looked up): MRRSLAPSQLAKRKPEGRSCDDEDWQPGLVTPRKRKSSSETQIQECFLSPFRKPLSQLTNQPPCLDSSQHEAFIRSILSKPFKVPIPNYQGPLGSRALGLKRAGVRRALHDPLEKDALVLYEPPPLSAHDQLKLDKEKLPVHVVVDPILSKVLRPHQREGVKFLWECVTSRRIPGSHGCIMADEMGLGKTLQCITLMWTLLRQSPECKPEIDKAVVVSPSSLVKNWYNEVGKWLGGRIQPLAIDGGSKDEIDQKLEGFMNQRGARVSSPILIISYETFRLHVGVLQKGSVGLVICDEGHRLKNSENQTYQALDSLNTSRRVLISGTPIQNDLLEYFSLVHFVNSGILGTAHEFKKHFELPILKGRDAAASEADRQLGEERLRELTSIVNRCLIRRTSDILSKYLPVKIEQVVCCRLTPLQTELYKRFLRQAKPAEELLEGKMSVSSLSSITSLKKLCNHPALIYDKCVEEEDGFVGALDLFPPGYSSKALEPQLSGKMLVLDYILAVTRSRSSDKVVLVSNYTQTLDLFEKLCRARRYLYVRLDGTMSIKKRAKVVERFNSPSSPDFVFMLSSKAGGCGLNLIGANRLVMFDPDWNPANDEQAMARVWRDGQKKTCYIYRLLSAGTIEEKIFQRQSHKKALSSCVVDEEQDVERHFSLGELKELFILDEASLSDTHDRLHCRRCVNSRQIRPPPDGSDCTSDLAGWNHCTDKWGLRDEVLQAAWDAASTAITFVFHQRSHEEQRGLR
PvdQ acylase – blocks Pseudomonas aeruginosa PvdQ acylase activity | purified PvdQ acylase, fluorescence plate reader | inhibition, % at 10 µM | 0.063% of 340,000 active | AID 488965; in the data active means inhibition above about 30%, passing the limit was not always enough
VIM-2 confirm – VIM-2 inhibition, confirmation assay | shares compounds with IMP-1 inhibitor | purified VIM-2 enzyme, nitrocefin absorbance | inhibition, % at 5.6 µM | 73% of 200 active; in the data active means inhibition above about 8%
TEM-1 inh 2 – blocks E. coli TEM-1 beta-lactamase, VIM-2 IMP-1 counter-screen. shares compounds with IMP-1 inhibitor. nitrocefin absorbance inhibition. inhibition, % at 5.6 µM. 50% of 200 active; in the data active means inhibition above about 0.66%
IMP-1 inh conf – confirmation of P. aeruginosa IMP-1 metallo-beta-lactamase inhibitors. shares compounds with IMP-1 inhibitor. purified IMP-1 enzyme, absorbance substrate hydrolysis. inhibition, % at 5.6 µM. 60% of 200 active. AID 2189; in the data active means inhibition above about 4.9%
Numbers stand for hits; 0 = inactive; - = no result shown.

SMILES | FID counter | VIM-2 inh | IMP-1 inhibitor | RAD54 branch | PvdQ acylase | VIM-2 confirm | TEM-1 inh 2 | IMP-1 inh conf
CCOC(=O)CC(S(=O)(=O)c1ccccc1)S(=O)(=O)c1ccccc1 | - | - | - | 0 | - | - | - | -
O=C(Nc1ccc(C(F)(F)F)cc1)c1ccc(NC(=O)C2CCCO2)cc1 (stereo not given) | 0 | 9.1 | 16 | 0 | 0 | 9.9 | 0 | 9.8
COc1ccc(NC(=O)Nc2ccc3c(c2)C(=O)N([C@H](C)CO)C[C@H](C)[C@H](CN(C)C(=O)NC2CCCCC2)OCCCC[C@H](C)O3)cc1 | - | - | - | 0 | - | - | - | -
CCCC(=O)N1CCN(c2ccc(NC(=O)c3sc4ccccc4c3Cl)cc2)CC1 | 0 | 0 | 0 | 0 | 0 | - | - | -
O=C(Nc1ccc(Oc2ccc(C(=O)O)c(C(=O)O)c2)cc1)c1cccs1 | 0 | 21 | 5.4 | - | 0 | 25 | 0 | 0
CCOc1cc(CNCC(C)C)cc(Cl)c1OCc1ccccc1 | 0 | 0 | 0 | - | 0 | - | - | -
CCNc1nc(SCC(N)=O)nc2sc3c(c12)CCN(C)C3 | 0 | 0 | 0 | 0 | 0 | - | - | -
COC(=O)C1C(c2ccccc2)C=CC(c2ccccc2)C1C(=O)O (stereo not given) | 0 | 8.7 | 61 | - | 0 | 0 | 0 | 39
CCc1nc(Nc2ccccc2)c2oc3ccccc3c2n1 | 0 | 0 | 0 | 0 | 0 | - | - | -
CC(=O)c1ccc(C(=O)Nc2sc3c(c2C(N)=O)CCN(Cc2ccccc2)C3)cc1 | 0 | 8.8 | 5.5 | 0 | 0 | 0 | 5.7 | 0
CCN(CC)c1ccc2cc(-c3nnc(-c4ccccc4)o3)c(=O)oc2c1 | 0 | 8.4 | 8.3 | 0 | 0 | 33 | 43 | 26
COc1cccc(S(=O)(=O)N[C@H]2CC[C@@H](CCn3cc(-c4ccc(F)cc4)nn3)O[C@H]2CO)c1 | - | - | - | 0 | - | - | - | -
COCCOC(=O)N1C(=O)[C@@]2(c3cc(C#Cc4ccc(OC)cc4)ccc31)[C@H](c1ccc(OCCO)cc1)N1[C@H](c3ccccc3)[C@H](c3ccccc3)OC(=O)[C@H]1[C@@H]2C(=O)N1CCN(c2ncccn2)CC1 | - | - | - | 0 | - | - | - | -
CCOC(=O)NC(=O)C(/C=N/c1sccc1C(=O)OC)=C(\C)O | 0 | 7.8 | 8.6 | - | 0 | 10 | 0 | 0
COc1ccc(N=Nc2nc3cc(Br)c(Br)cc3n2C)c(OC)c1 | 0 | 10 | 9.3 | 0 | 0 | 0 | 5.6 | 0
Cc1ccc(N=Cc2sc(O)c3ccccc23)cc1 | 0 | 8.4 | 24 | 0 | 0 | 14 | 0 | 0
N#Cc1nc(COc2ccccc2F)oc1NCCCn1ccnc1 | 0 | 10 | 39 | 0 | 0 | 0 | 0 | 0
COc1cc2c(cc1[N+](=O)[O-])-c1ccc([N+](=O)[O-])cc1C2 | - | - | - | 0 | - | - | - | -
CN(C)c1ccc(/C=C(\C#N)C(=O)c2ccccc2)cc1 | 0 | 0 | 6.2 | 0 | 0 | 13 | 13 | 11
COc1ccccc1-c1csc(-n2ncc(C#N)c2N)n1 | 0 | 17 | 22 | 0 | 0 | 10 | 0 | 12
C#CCOCCOCCOCCNc1nc(N2CCN(C(=O)[C@H](CCCCN)n3cc([C@@H](N)[C@H](C)CC)nn3)CC2)nc(N2CCN(C(=O)[C@H](CCCCN)n3cc([C@@H](N)CC(N)=O)nn3)CC2)n1 | - | - | - | 0 | 0 | - | - | -
CC(=O)Nc1sc2c(c1-c1nc3ccccc3s1)CCN(C(C)C)C2 | 60 | 18 | 4.5 | 78 | 0 | 15 | 0 | 0
COc1ccc(Cl)cc1Nc1nnc(-c2ccncc2)s1 | 0 | 8.7 | 19 | 0 | 0 | 0 | 0 | 12
CCN(CC)c1ccc2cc(-c3nc4ccccc4[nH]3)c(=O)oc2c1 | 0 | 13 | 18 | 0 | 0 | 61 | 105 | 59
O=C(CCN1C(=O)/C(=C/c2ccc(Cl)cc2)SC1=S)NCCCn1ccnc1 | 0 | 18 | 18 | 0 | 0 | 28 | 1.2 | 32
SMILES | FID counter | VIM-2 inh | IMP-1 inhibitor | RAD54 branch | PvdQ acylase | VIM-2 confirm | TEM-1 inh 2 | IMP-1 inh conf
CCOC(=O)N1C(=O)c2cc(OC)ccc2S1(=O)=O | 0 | 9.4 | 38 | 0 | 0 | 0 | 1.5 | 5.3
O=C(C[C@@H]1CC[C@H](NS(=O)(=O)c2ccc(F)cc2)[C@H](CO)O1)N1CCc2ccccc2C1 | - | - | - | 0 | - | - | - | -
Clc1cccc(-c2csc(Nc3cccnc3)n2)c1 | 0 | 0 | 0 | - | 0 | - | - | -
COCCCn1c(=NC(=O)c2ccccc2)c(C#N)cc2c(=O)n3cccc(C)c3nc21 | 0 | 9.3 | 8.5 | 0 | 0 | 18 | 32 | 11
CN(C)C(=O)[C@@H]1[C@@H](CO)[C@@H]2Cn3c(ccc(C4=CCCCC4)c3=O)[C@H]1N2Cc1ccccc1 | - | - | - | 0 | - | - | - | -
NC(=S)c1cc2ccc(O)cc2oc1=O | 0 | 0 | 4.5 | - | 0 | 0 | 0 | 0
